In ChEMBL document CHEMBL4196166 (J Med Chem, 2018):
Activity calls are given as the source filed them. No cut-off for these calls is given here.

Legend:
[1] = target: T1, Urokinase-type plasminogen activator (Homo sapiens, UniProt P00749); test: Inhibition of human kidney uPA using Z-Gly-Gly-Arg-AMC as substrate measured over 15 mins by fluorescence assay
[2] = target: Trypsin (Homo sapiens, UniProt P07477+P07478+P35030); test: Inhibition of trypsin (unknown origin) at 10 nM to 33.3 uM after 30 mins by gel-based ABPP assay; type: protein assay
[3] = test system: MDA-MB-231; test: Cytotoxicity against human MDA-MB-231 cells assessed as reduction in cell viability after 48 hrs by CellTiter 96 Aqueous One solution cell proliferation assay; type: functional, cell-based; settings: MDA-MB-231, 48 h
Outline: (§1)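 Cells grown in DMEM high glucose with 10% heat-inactivated FCS, seeded at 5000/well and left 18 h. Compounds added at 1 nM–100 µM final (0.2% vehicle), n = 4 wells per concentration, with colour blanks. After 48 h, MTS reagent added for 2 h and A490 read. IC50 from a variable-slope sigmoidal fit.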

[4] = test system: HepG2; test: Cytotoxicity against human HepG2 cells assessed as reduction in cell viability after 48 hrs by CellTiter 96 Aqueous One solution cell proliferation assay; type: functional, cell-based; settings: HepG2, 48 h; outline: as §1
[5] = test system: HEK293; test: Cytotoxicity against HEK293 cells assessed as reduction in cell viability after 48 hrs by CellTiter 96 Aqueous One solution cell proliferation assay; type: cell-based; settings: Homo sapiens, HEK293, 48 h; outline: as §1
[6] = test system: HT-1080; test: Cytotoxicity against human HT1080 cells assessed as reduction in cell viability after 48 hrs by CellTiter 96 Aqueous One solution cell proliferation assay; type: functional, cell-based; settings: HT-1080, 48 h; outline: as §1
[7] = target: T2, Epithelial sodium channel subunit alpha (Homo sapiens, UniProt P37088); test: Inhibition of S-3969-stimulated recombinant human ENaC alpha subunit expressed in HEK293 cells at 10 uM preincubated for 5 mins followed by S-3969 stimulation by FLIPR assay; type: cell-based; settings: hek293, 10 µM
T2 sequence (P37088 whole entry): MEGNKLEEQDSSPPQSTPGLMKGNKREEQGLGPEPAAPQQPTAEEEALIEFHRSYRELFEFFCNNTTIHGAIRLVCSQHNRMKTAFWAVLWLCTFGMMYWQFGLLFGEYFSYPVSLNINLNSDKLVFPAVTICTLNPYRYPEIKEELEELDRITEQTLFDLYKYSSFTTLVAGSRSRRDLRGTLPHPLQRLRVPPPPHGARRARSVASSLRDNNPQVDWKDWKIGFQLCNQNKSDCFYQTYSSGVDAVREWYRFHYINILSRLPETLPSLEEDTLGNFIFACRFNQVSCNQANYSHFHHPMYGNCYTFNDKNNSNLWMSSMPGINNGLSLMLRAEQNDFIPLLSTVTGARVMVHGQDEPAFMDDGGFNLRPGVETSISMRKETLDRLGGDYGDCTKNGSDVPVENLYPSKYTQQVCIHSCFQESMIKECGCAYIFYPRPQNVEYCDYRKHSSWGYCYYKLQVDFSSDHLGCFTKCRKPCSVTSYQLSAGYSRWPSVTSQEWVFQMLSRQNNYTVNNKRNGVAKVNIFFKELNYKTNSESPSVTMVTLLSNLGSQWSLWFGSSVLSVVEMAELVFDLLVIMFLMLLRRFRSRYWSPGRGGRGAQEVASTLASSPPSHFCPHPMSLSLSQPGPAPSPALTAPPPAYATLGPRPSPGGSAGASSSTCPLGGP
Outline: (§2)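 HEK-293 cells transfected with human ENaC α, β and γ cDNA together, plated at 20 000 cells/well, incubated overnight at 37 °C. Loaded with membrane-potential red dye for 30 min at 37 °C. Compound preincubated 5 min in HEPES-buffered salt solution (pH 7.4, 0.3% DMSO), then stimulated with 1 µM S-3969, read on FLIPR. Signal normalized to agonist alone (100%) and agonist plus 30 µM benzamil (0%). n = 4 wells.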

[8] = target: T3, Epithelial sodium channel subunit beta (Homo sapiens, UniProt P51168); test: Inhibition of S-3969-stimulated recombinant human ENaC beta subunit expressed in HEK293 cells at 10 uM preincubated for 5 mins followed by S-3969 stimulation by FLIPR assay; type: cell-based; settings: hek293, 10 µM; outline: as §2
T3 sequence (P51168 whole entry): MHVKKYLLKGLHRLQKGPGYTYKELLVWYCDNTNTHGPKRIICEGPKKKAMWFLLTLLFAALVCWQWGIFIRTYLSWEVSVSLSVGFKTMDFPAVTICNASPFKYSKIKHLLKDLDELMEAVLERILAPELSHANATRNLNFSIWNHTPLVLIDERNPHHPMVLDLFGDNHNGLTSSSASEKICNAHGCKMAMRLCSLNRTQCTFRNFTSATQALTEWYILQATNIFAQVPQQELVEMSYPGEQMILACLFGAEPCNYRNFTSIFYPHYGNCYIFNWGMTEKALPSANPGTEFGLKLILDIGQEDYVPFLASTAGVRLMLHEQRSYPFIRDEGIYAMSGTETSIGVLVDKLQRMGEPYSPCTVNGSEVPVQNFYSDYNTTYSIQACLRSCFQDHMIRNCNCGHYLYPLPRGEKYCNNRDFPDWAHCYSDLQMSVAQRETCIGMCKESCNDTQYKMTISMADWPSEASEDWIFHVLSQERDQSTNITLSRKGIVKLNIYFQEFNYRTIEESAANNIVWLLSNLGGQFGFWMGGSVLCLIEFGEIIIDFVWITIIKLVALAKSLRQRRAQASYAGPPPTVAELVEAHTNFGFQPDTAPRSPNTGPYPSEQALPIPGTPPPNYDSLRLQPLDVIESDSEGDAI

[9] = target: T4, Epithelial sodium channel subunit gamma (Homo sapiens, UniProt P51170); test: Inhibition of S-3969-stimulated recombinant human ENaC gamma subunit expressed in HEK293 cells at 10 uM preincubated for 5 mins followed by S-3969 stimulation by FLIPR assay; type: cell-based; settings: hek293, 10 µM; outline: as §2
T4 sequence (P51170 whole entry): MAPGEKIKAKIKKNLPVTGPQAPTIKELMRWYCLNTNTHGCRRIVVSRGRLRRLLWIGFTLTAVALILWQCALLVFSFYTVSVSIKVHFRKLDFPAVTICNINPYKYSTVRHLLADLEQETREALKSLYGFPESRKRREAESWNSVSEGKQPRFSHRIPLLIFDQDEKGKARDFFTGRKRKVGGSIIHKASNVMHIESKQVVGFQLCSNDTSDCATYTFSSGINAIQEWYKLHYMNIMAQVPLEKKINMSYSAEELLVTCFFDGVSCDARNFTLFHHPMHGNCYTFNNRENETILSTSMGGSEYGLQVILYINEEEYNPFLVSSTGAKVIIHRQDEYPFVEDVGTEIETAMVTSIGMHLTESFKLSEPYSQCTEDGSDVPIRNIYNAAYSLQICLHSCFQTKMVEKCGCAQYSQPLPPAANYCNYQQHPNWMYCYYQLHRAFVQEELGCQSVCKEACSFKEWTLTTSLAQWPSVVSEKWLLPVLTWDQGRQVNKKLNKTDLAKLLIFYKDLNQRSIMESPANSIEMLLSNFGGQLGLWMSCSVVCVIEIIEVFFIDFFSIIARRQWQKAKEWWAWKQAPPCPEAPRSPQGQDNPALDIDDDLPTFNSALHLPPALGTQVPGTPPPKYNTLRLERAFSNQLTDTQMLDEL

[10] = target: T1, Urokinase-type plasminogen activator; test: Inhibition of human kidney uPA after 30 mins by gel-based ABPP assay
[11] = target: T1, Urokinase-type plasminogen activator; test: Inhibition of human kidney uPA using chromogenic H-D-Ile-L-Pro-L-Arg-p-nitoraniline as substrate by fluorescence assay
Outline: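 Enzyme was uPA from human kidney cells at 10 nM final. […] Absorbance change at 405 nm gave initial rates. IC50 from a sigmoidal fit of % residual activity vs log concentration.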

[12] = target: Tissue-type plasminogen activator (Homo sapiens, UniProt P00750); test: Inhibition of tPA (unknown origin) using chromogenic H-D-Ile-L-Pro-L-Arg-p-nitoraniline as substrate by […]
[13] = target: Plasminogen (Homo sapiens, UniProt P00747); test: Inhibition of plasmin (unknown origin) using chromogenic H-D-Ile-L-Pro-L-Arg-p-nitoraniline as substrate by […]
[14] = target: Prothrombin (Homo sapiens, UniProt P00734); test: Inhibition of thrombin (unknown origin) using chromogenic H-D-Ile-L-Pro-L-Arg-p-nitoraniline as substrate by […]
[15] = target: Plasma kallikrein (Homo sapiens, UniProt P03952); test: Inhibition of human plasma kallikrein using chromogenic L-pyroGlu-L-Pro-L-Arg-p-nitroaniline as substrate by fluorescence assay
[16] = target: Coagulation factor XI (Homo sapiens, UniProt P03951); test: Inhibition of factor 11a (unknown origin) using chromogenic L-pyroGlu-L-Pro-L-Arg-p-nitroaniline as substrate by […]
[17] = target: Coagulation factor X (Homo sapiens, UniProt P00742); test: Inhibition of factor 10a (unknown origin) using chromogenic H-D-Ile-L-Pro-L-Arg-p-nitoraniline as substrate by fluorescence assay
[18] = target: Vitamin K-dependent protein C (Homo sapiens, UniProt P04070); test: Inhibition of activated protein C (unknown origin) using chromogenic L-pyroGlu-L-Pro-L-Arg-p-nitroaniline as substrate by fluorescence assay
Vitamin K-dependent protein C, sequence (P04070 43-197 limits assumed): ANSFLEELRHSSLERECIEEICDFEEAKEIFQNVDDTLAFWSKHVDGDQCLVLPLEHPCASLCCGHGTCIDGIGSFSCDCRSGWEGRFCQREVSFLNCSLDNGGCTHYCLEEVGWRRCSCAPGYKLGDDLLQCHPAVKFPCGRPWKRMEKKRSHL
Vitamin K-dependent protein C, sequence (P04070 212-461 limits assumed): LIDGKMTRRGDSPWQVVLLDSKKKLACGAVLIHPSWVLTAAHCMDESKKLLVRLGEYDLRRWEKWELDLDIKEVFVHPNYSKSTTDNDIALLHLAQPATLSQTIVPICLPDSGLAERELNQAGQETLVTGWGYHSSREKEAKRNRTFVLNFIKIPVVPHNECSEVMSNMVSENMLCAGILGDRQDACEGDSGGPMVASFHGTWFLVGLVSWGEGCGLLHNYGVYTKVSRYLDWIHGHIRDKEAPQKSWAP

Plasminogen, sequence (P00747 97-580 limits assumed): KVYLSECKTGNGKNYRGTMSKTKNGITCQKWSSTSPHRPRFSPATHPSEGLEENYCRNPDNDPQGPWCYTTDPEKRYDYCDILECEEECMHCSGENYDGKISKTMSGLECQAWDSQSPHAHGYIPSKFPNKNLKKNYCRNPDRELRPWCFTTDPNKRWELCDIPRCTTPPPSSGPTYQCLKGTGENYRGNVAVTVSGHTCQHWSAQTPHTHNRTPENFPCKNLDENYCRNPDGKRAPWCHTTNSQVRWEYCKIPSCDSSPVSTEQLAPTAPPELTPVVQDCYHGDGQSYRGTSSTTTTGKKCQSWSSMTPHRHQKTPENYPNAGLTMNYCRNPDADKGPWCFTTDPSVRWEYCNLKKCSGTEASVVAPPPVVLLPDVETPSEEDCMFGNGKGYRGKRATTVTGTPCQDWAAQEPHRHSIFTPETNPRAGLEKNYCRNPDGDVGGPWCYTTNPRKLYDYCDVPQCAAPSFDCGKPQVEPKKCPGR
Plasminogen, sequence (P00747 581-810 limits assumed): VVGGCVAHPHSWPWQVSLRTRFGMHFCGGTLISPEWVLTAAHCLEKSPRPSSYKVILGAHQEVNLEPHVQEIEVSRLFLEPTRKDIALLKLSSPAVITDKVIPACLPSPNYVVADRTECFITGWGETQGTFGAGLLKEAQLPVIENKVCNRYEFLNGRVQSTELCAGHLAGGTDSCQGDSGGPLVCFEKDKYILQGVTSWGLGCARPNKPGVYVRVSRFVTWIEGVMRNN
Coagulation factor XI, sequence (P03951 19-387 limits assumed): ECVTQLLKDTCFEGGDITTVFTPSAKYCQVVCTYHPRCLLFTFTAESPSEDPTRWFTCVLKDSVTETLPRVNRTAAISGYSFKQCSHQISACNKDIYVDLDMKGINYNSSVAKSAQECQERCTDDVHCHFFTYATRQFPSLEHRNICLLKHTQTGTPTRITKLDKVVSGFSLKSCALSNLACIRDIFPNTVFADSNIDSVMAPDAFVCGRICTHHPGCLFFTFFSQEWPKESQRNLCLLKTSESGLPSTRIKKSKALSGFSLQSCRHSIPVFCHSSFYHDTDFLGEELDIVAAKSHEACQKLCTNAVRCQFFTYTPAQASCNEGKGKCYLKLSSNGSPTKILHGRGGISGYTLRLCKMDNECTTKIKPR
Coagulation factor XI, sequence (P03951 388-625 limits assumed): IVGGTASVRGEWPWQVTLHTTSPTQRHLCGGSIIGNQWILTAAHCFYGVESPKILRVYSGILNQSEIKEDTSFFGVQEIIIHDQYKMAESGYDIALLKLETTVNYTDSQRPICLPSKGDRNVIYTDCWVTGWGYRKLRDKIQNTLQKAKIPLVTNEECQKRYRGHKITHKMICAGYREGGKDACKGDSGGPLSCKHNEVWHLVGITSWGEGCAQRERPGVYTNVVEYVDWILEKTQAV
Coagulation factor X, sequence (P00742 41-179 limits assumed): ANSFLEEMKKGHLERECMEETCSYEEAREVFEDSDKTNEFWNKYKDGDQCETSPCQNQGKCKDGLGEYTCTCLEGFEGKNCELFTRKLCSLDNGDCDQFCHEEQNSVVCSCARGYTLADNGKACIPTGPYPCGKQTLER
Coagulation factor X, sequence (P00742 235-488 limits assumed): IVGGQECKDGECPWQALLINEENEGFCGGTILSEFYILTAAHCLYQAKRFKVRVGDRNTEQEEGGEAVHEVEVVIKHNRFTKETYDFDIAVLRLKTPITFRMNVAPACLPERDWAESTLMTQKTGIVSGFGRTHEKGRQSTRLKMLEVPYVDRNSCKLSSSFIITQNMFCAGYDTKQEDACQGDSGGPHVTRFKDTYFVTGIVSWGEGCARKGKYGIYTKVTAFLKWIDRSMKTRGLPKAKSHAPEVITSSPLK
Tissue-type plasminogen activator, sequence (P00750 whole entry): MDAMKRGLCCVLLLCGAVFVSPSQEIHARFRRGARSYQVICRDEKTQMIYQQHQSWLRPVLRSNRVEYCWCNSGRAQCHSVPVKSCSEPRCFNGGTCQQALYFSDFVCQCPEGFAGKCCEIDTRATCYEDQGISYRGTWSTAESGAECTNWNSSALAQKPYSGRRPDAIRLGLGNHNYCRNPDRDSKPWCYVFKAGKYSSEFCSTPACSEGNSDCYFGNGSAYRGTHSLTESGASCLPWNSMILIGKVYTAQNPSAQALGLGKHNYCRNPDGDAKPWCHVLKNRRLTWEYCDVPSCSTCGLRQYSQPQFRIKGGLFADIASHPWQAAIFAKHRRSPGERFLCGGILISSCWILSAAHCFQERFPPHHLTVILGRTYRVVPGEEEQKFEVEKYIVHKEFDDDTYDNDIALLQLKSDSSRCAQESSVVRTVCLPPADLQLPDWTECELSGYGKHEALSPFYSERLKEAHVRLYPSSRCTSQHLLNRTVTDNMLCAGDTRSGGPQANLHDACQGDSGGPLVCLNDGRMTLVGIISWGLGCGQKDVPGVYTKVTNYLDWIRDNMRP
Plasma kallikrein, sequence (P03952 20-390 limits assumed): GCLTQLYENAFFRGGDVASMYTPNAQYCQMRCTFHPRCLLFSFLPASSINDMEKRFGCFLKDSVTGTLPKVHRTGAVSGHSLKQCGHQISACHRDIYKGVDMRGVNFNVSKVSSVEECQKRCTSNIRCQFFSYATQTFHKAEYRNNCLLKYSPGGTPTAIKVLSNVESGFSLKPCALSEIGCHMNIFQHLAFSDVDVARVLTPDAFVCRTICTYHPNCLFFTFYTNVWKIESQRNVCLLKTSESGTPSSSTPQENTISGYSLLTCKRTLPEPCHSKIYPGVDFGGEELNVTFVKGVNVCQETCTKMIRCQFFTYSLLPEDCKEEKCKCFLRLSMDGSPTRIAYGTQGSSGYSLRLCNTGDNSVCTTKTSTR
Plasma kallikrein, sequence (P03952 391-638 limits assumed): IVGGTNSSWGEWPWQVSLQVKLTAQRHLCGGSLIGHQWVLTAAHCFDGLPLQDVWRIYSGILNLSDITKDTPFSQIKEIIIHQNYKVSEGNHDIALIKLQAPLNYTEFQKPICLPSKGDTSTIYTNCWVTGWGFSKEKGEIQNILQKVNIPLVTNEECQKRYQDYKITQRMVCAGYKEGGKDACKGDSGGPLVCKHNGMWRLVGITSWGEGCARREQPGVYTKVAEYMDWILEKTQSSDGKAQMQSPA

COc1cc(OC)cc(-c2nc(C(=O)NC(=N)N)c(N)nc2N2CCCCCC2)c1 was tested, and the Ki [1] was 1.32 µM.
Molecule COc1ccc(-c2nc(C(=O)NC(=N)N)c(N)nc2N2CCCCCC2)c(OC)c1 has a Ki [1] of 2.2 µM.
With N=C(N)NC(=O)c1nc(-c2cncnc2)c(N2CCCCCC2)nc1N the Ki [1] was 0.108 µM, the inhibition [2] was “Active” and the IC50 [3] was over 100 µM. For the same molecule, the IC50 [4] was over 100 µM, the IC50 [5] was over 100 µM and the IC50 [6] was 37.1 µM. For the same molecule, the “inhibition (INH)” value [7] was “Not Active”, the “inhibition (INH)” value [8] was “Not Active” and the “inhibition (INH)” value [9] was “Not Active”. For the same molecule, the inhibition [10] was “Active”.
CC(C)Nc1ncc(-c2nc(C(=O)NC(=N)N)c(N)nc2N2CCCCCC2)cn1 was tested, and the Ki [1] was 0.042 µM.
Cn1cc(-c2nc(C(=O)NC(=N)N)c(N)nc2N2CCCCCC2)cn1 showed a Ki [1] of 0.508 µM.
CSc1ccc(-c2nc(C(=O)NC(=N)N)c(N)nc2N2CCCCCC2)cc1 gave a Ki [1] of 16.4 µM.
N=C(N)NC(=O)c1nc(-c2cnn(CCN3CCOCC3)c2)c(N2CCCCCC2)nc1N showed a Ki [1] of 0.658 µM.
For CNc1ncc(-c2nc(C(=O)NC(=N)N)c(N)nc2N2CCCCCC2)cn1, the Ki [1] was 0.043 µM.
In the case of N=C(N)NC(=O)c1nc(-c2ccsc2)c(N2CCCCCC2)nc1N, the Ki [1] is reported as 1.03 µM.
N=C(N)NC(=O)c1nc(-c2cc3c(F)cccc3o2)c(N2CCCCCC2)nc1N was tested, and the Ki [1] was 0.088 µM, the IC50 [11] was 0.43 µM and the IC50 [12] was over 20 µM. For the same molecule, the IC50 [13] was over 20 µM, the IC50 [14] was over 20 µM and the IC50 [15] was 16.7 µM. For the same molecule, the IC50 [16] was 23.3 µM, the IC50 [17] was over 50 µM and the IC50 [18] was over 50 µM. The IC50 [3] was 3.2 µM, the IC50 [4] was 68.4 µM and the IC50 [5] was 12 µM. For the same molecule, the IC50 [6] was 2.1 µM.
With COc1cc(-c2nc(C(=O)NC(=N)N)c(N)nc2N2CCCCCC2)c(OC)nn1 the Ki [1] was 0.315 µM.
In the case of N=C(N)NC(=O)c1nc(Nc2ncccn2)c(N2CCCCCC2)nc1N, the Ki [1] is reported as 0.228 µM.
With N=C(N)NC(=O)c1nc(-c2cncc3ccccc23)c(N2CCCCCC2)nc1N the Ki [1] was 3.54 µM.
COc1ccc(-c2nc(C(=O)NC(=N)N)c(N)nc2N2CCCCCC2)c(OC)n1 showed a Ki [1] of 0.884 µM.
